Measured values from the EternaBench riboswitch data.

Tested on: MS2 coat protein
Assay: apparent Kd, MS2 coat protein; higher = weaker binding; RNA-MaP array; FMN 200 µM where present
Outline: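 Two titrations, one without ligand and one with constant ligand, were run with SNAP-549-labelled MS2 coat protein from 0.7 or 1.5 nM, doubling to 3 µM. The targets were designs transcribed by stalled E. coli RNA polymerase on Illumina sequencing-chip clusters, in 100 mM Tris-HCl pH 7.5, 80 mM KCl, 4 mM MgCl2, BSA, DTT, yeast tRNA and Tween-20. The apparent Kd is the median of filtered per-cluster binding-curve fits, with green signal normalised to red-channel RNA signal and control-cluster median Fmax.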

[1] = designed as: OFF switch for flavin mononucleotide, no ligand
[2] = ligand present: flavin mononucleotide, designed as: OFF switch for flavin mononucleotide
[3] = designed as: ON switch for flavin mononucleotide, no ligand
[4] = ligand present: flavin mononucleotide, designed as: ON switch for flavin mononucleotide

| Sequence | apparent Kd [1] | apparent Kd [2] | apparent Kd [3] | apparent Kd [4] |
| --- | --- | --- | --- | --- |
| GGAUAGGACAGAGGAUAUACGUGCUAGAGAUACUAGCAAAUAAUCCUUACAUGAGGAUCACCCAUGUAGAAGGCUGUCCUAUCG | 20.2 nM | 48 nM |  |  |
| GCAGCGCAUGUAGGAUAUCGGUCAGUUUCUGAUCGAGAAGGACAUGAGGAUCACCCAUGUAAAUUACCGACUUUGUCGGGCUGC | 10.2 nM | 39.2 nM |  |  |
| UUGGACGUCGUAGAAUAUGUAGGAUAUUCCUACAUGAGGAUCACCCAUGUUGACAUGGAAGAAGGACAGAAGGACGAUGUCCAU |  |  | 188 nM | 7.02 nM |
| GCACGACAUGUAGGAUAUCGAGCGCCGAGCGCUCGAGAAGGACAUGAGGAUCACCCAUGUAUUCUGAGUGAGCGAGGUCGUGCA | 45.7 nM | 393 nM |  |  |
| AAUCAGCGGAACUUGACAUCCCUACAUGAGGAUCACCCAUGUCAGGAUAUAUGCUCUCGAGCUGCAUAGAAGGGACAUAGUGGG | 50.6 nM | 71.3 nM |  |  |
| AUGGGUUAAGGAGGAUAUAGAGGGAGGAGUAGACAUGAGGAUCACCCAUGUAUUUAAUUAGUUUACUAGAAGGCUUGUGAUUGU |  |  | 56 nM | 75.7 nM |
| GACCUACAUGAGGAUCACCCAUGUGAGGAUAUAUUGUUAUUUUUAAUAUUUUUUAGUGGUAGAAGGCGCGUGAU | 18.4 nM | 17.3 nM |  |  |
| AGCCAGGAUGAGUACCUGAGCGGGAGAAGGUACGAGGGAUCGUCUGGACAUGAGGAUCACCCAUGUAAGGAUAUCCCGCCUAUU | 8.69 nM | 15 nM |  |  |
| AAGAAACAUGAGGAUCACCCAUGUGAGGAUAUGUAAAAUAAAAUAAAAUAAAUAAUAAACAGAAGGCACAAAGG | 68 nM | 76.5 nM |  |  |
| GAACUGAAGCUUAGCUUUAGUCGUACAUGAGGAUCACCCAUGUAGGAUAUGGUAGGCAUAGCUUACUAGAAGGAUAGAGUGAUC | 198 nM | 69.6 nM |  |  |
| AAAAUACAUGAGGAUCACCCAUGUUAGGAUAUGCAAAGCCCAGUUAGCUUUUGGGUAGGUAGAAGGGACGGGUA | 23.4 nM | 20.2 nM |  |  |
| AUGGACAGCAUAGACACAUAGUAACGAGAAGGUACACAUGAGGAUCACCCAUGUACAGUCAGAAGUAAGGAUAUUGAAUGGUAG |  |  | 36.4 nM | 27.4 nM |
| AGAUCUCAAUAAGAUCCAAUACGAACAUGAGGAUCACCCAUGUAGGAUAUGCUAGAAGUAGAGUAGCAGAAGGACAAGUACCUU | 18.4 nM | 15.7 nM |  |  |
| GUUUCACAUGAGGAUCACCCAUGUGAGGAUAUGGACUUAUUGGCAAUAGUCGAUGGGUUCAGAAGGCGCGUGAU | 67.9 nM | 71.2 nM |  |  |
| UGGUUCAUGGGAGGAUAUCCUCAAGAACAUGAGGAUCACCCAUGUAAUUAUAAGCCGAAAGGCAUGGAGAAGGCCCAUGAACCU |  |  | 67.5 nM | 16.9 nM |
| AUCUCCUCUGUCAGGAUAUAUAAACUGUUGCAGUGGUAGAAGGGACAUGAGGAUCACCCAUGUAAUAUAAAUAA | 25.6 nM | 71.5 nM |  |  |
| AUAUUUAUUUAGAAGGACAUGAGGAUCACCCAUGUCGCUGGGCCCGGGAAACCGGGCCCGGCCAUGUAGGAUAUAGAUAGAUAU | 8.53 nM | 9.17 nM |  |  |
| GAAUGAGAGCAGGAUAUCUUAUAAUUGUAUGAAAGAGAAGGGCUCACAUGAGGAUCACCCAUGUGGUCCUAGAU | 42 nM | 299 nM |  |  |
| UUUACAUGAGGAUCACCCAUGUAUAGAACGGUUCAUUAAAGUGAGGAUAUACAUAAUUUUAAAUUGUAGAAGGCACUGGGUACA |  |  | 17.7 nM | 19.1 nM |
| CCUGUGUAAGGAUAUGACAAUGGUAUCUUCGGAUACCAUUGUCAGAAGGUACAUGAGGAUCACCCAUGUAACAC | 15 nM | 30.4 nM |  |  |
| UGCAGACGAGGAUAUGAUCAAUAAUACAUGAGGAUCACCCAUGUAAUACUGAUCCAUGGAUCAGAAGGCGUCUGCA | 16.7 nM | 22.9 nM |  |  |
| AGUCAUACAGGAUAUACAUGAGGAUCACCCAUGUUUAUCCUAAAAAAGUGAUCCUCAUGUAGAAGGGUAUGACA | 15.2 nM | 18.9 nM |  |  |
| UUAUUUUUACAGAAGGUUUAAUAAUAUAUAUGAGAAGGAUAUGUAACAUGAGGAUCACCCAUGUUUCACCUAUAUGAGGAUCAU | 7.26 nM | 6.11 nM |  |  |
| AAUAACAGAGGAUAUACUAUUUUAUGUGUUUAUUGUUUUGAACAUGAGGAUCACCCAUGUAGAAGGCUGAAUGA | 29.9 nM | 35.8 nM |  |  |
| UGUCGGAGCACAGGAUAUUACAUGAGGAUCACCCAUGUAUGAACCAAUAGCUGGAAACAGCAAUGUAAGAAGGCUGCUCCGACA | 5.6 nM | 5.71 nM |  |  |
| GGGAGACAUGAGGAUCACCCAUGUGAAAACGUGGCAGGAUAUGCAUGGAAACCAUACUGUGCAGAAGGGCCUUGUC |  |  | 60.5 nM | 33.1 nM |
| CGAUAACAUAGUUAUCCGUAACGGACAUGAGGAUCACCCAUGUAGGAUAUGUUACUCCACGAGUAACAGAAGGACAUGAGUCUU | 19.3 nM | 95.7 nM |  |  |
| GAGCAGGAAGGAUAUACAUGAGGAUCACCCAUGUACCAUCAAGGCUUUGAUUUUCACGGUAGAAGGUCCCAAUA | 40.3 nM | 51.4 nM |  |  |
